Reference: ChEMBL document CHEMBL1154117, “Synthesis and evaluation of a novel series of quinoline derivatives with immunosuppressive activity” (Bioorg Med Chem, 2009)

Legend:
[1] = Immunosuppressive activity in BALB/c mouse splenocytes assessed as inhibition of concanavalin A-induced cell proliferation at 10 uM after 48 hrs by MTT assay; type: functional; conditions: Splenocyte
In short: (§1)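 Spleen cells (5 × 10⁵) from male BALB/c mice aged 6–8 weeks, erythrocytes lysed, stimulated with ConA 5 μg/mL in RPMI-1640/10% FBS. Compounds diluted from DMSO stock. ConA-stimulated cells used as control. Proliferation read by MTT added 4 h before end of culture, SDS/DMF lysis for 6 h, absorbance at 570 nm.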

[2] = Immunosuppressive activity in BALB/c mouse splenocytes assessed as inhibition of concanavalin A-induced cell proliferation at 100 uM after 48 hrs by MTT assay; type: functional; conditions: Splenocyte; in short: as §1
[3] = Cytotoxicity against BALB/c mouse splenocytes at 10 uM after 48 hrs by MTT assay; type: cell-based, Splenocyte; conditions: read-out: INH
In short: (§2)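 BALB/c spleen single-cell suspension, erythrocytes depleted with Tris-buffered NH4Cl (0.155 M NH4Cl, 16.5 mM Tris, pH 7.2). Cells cultured in RPMI-1640 with 10% FBS and compound diluted from DMSO stock (0.1% DMSO in control). Medium-alone cells served as control. MTT (5 mg/mL) added 4 h before end of culture, then SDS/DMF lysis buffer (pH 7.2) for 6 h. Absorbance read at 570 nm and growth inhibition % calculated.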

[4] = Immunosuppressive activity in BALB/c mouse splenocytes assessed as inhibition of concanavalin A-induced cell proliferation at 30 uM after 48 hrs by MTT assay; type: functional; conditions: Splenocyte; in short: as §1
[5] = Cytotoxicity against BALB/c mouse splenocytes at 100 uM after 48 hrs by MTT assay; type: cell-based, Splenocyte; conditions: read-out: INH; in short: as §2
[6] = Cytotoxicity against BALB/c mouse splenocytes at 30 uM after 48 hrs by MTT assay; type: cell-based, Splenocyte; conditions: read-out: INH; in short: as §2

Structure (SMILES) | inhibition at 10 µM [1] [%] | inhibition at 100 µM [2] [%] | cytotoxicity at 48 h, 10 µM [3] [%] | inhibition at 30 µM [4] [%] | cytotoxicity at 48 h, 100 µM [5] [%] | cytotoxicity at 48 h, 30 µM [6] [%]
COc1cc(OC)c2c(=O)cc[nH]c2c1 | 0.1 | 12.3 | 6.1 | 3.7 | 7.5 | 7.8
COc1cc(OC)c2c(O[C@@H]3O[C@H](CO)[C@@H](O)[C@H](O)[C@H]3O)ccnc2c1 | 3.6 | 20.4 | 7.6 | 6 | 9.5 | 9.1
COc1cc(OC)c2c(O[C@@H]3O[C@H](CO)[C@H](O)[C@H](O)[C@H]3O)ccnc2c1 | 4.2 | 17.8 | 6.2 | 11.2 | 17 | 4.2
COc1cc(OC)c2c(O[C@@H]3OC[C@@H](O)[C@H](O)[C@H]3O)ccnc2c1 | 10.3 | 41 | 6.9 | 14.9 | 11.2 | 9.1
CCCCCCCCC(=O)Oc1ccnc2cc(OC)cc(OC)c12 | 4.4 | 31.9 | 6.4 | 2 | 11.6 | 2
COc1cc(OC)c2c(OC(=O)c3cc(Cl)cc(Cl)c3)ccnc2c1 | 3.9 | 7.9 | 3.4 | 5.1 | 7.2 | 10.7
COc1cc(OC)c2c(OC(=O)c3cc([N+](=O)[O-])cc([N+](=O)[O-])c3)ccnc2c1 | 6.3 | 5.6 | 3.4 | 5.1 | 13.4 | 9.5
COc1cc(OC)c2c(OC(=O)c3cccc(Cl)c3)ccnc2c1 | 20.6 | 90.8 | 3.1 | 42 | 12.2 | 9.4
COc1cc(OC)c2c(OC(=O)c3ccc(I)cc3)ccnc2c1 | 26.4 | 91.3 | 6 | 47.2 | 23.4 | 6.6
O=c1cc[nH]c2cc(O)cc(O)c12 | -0.9 | 18 | 1.8 | 1.7 | 8.6 | 10.9
Cc1cc(=O)c2c(O)cc(O)cc2[nH]1 | 7.5 | 26.7 | 9.1 | 4.4 | 11.2 | 9.9
CCCCCCCC/C=C\CCCCCCCC(=O)Oc1ccnc2cc(OC)cc(OC)c12 | 4.4 | 22.2 | 4.1 | 8.5 | 7.2 | 8.8
COC(=O)c1ccc(C(=O)Oc2ccnc3cc(OC)cc(OC)c23)cc1 | 15.7 | 91.4 | 6.6 | 27.8 | 23.6 | 2.2
COc1cc(OC)c2c(OC(=O)c3ccc(Cl)cc3Cl)ccnc2c1 | 35.3 | 79.2 | 16.5 | 62.3 | 22.7 | 20.8
COc1cc(OC)c2c(OC(=O)c3cccc([N+](=O)[O-])c3)ccnc2c1 | 18.8 | 82.8 | 3.3 | 42 | 12.2 | 8.1
COc1cc(OC)c2c(OC(=O)c3cccc(Br)c3)ccnc2c1 | 16.9 | 91 | 1.7 | 48.8 | 21 | 1.7
COc1cc(OC)c2c(OC(=O)c3ccccc3I)cc(C)nc2c1 | 19.9 | 91.5 | -3.4 | 54 | 37.6 | 18.2
COc1cc(OC)c2c(OC(C)=O)ccnc2c1 | 4.1 | 22.7 | 8.3 | 9.7 | 11.3 | 11.2
CCCCC(=O)Oc1ccnc2cc(OC)cc(OC)c12 | 4.1 | 13.9 | 4.5 | 5.3 | 9.4 | 10.5
COc1cc(OC)c2c(OC(=O)c3ccc(Br)cc3)ccnc2c1 | 9.2 | 48.2 | 8.6 | 17.5 | 20.7 | 7.3
COc1cc(OC)c2c(OC(=O)c3cc(Br)cc(Br)c3)ccnc2c1 | 6.4 | 12.1 | 5.5 | 10 | 6.3 | 9.4
COc1cc(OC)c2c(OC(=O)c3cccc(I)c3)ccnc2c1 | 24.7 | 85.2 | 3 | 50.5 | 11.6 | 5.6
COc1cc(OC)c2c(=O)cc(C)[nH]c2c1 | 15.9 | 57.2 | 6.5 | 35.4 | 23.6 | 14.7
COc1cc(OC)c2c(OC(=O)c3ccc(Cl)cc3)ccnc2c1 | 30.1 | 86.3 | 3.4 | 47.4 | 21.9 | 0.3
COc1cc(OC)c2c(OC(=O)c3ccccc3)cc(C)nc2c1 | 5.7 | 81.5 | -7.6 | 34.8 | 13.7 | -0.2
COc1cc(OC)c2c(OC(=O)c3ccccc3)ccnc2c1 | 6.2 | 35.4 | 0 | 13.1 | 7.7 | 4.6
COc1cc(OC)c2c(OC(=O)c3ccc([N+](=O)[O-])cc3)ccnc2c1 | 18.4 | 64 | 6 | 34.1 | 9.5 | 11.1
